Measurements reported in ChEMBL document CHEMBL2331226, “Antiproliferative and antiplasmodial dimeric phloroglucinols from Mallotus oppositifolius from the Madagascar Dry Forest (1)” (J Nat Prod, 2013).
Activity calls are given as the source filed them. The calls are words filed in the database; no cut-off is given here.

Tests used:
[1] = tested on: Plasmodium falciparum; test: Gametocytocidal antimalarial activity against chloroquine-sensitive Plasmodium falciparum NF54 late gametocyte stage after 72 hrs by alamar blue assay; format: functional, organism-based; settings: NF54, 72 h
Procedure, shortened: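 Stage V gametocytes came from NF54 cultures kept at 37 °C in 5% O2, 5% CO2 and […]. Asexual stages were cleared with 5% sorbitol for four days from day 9, and gametocytes were purified on day 13 over NycoPrep 1.077. 30,000–50,000 gametocytes per well were incubated with drug for 72 h in low O2. AlamarBlue was then added for 24 h (ex 540/em 585 nm). IC50 from dose-response fit; two independent determinations in duplicate, ± S.E.M.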

[2] = tested on: Plasmodium falciparum; test: Cytocidal antimalarial activity against chloroquine/mefloquine-resistant Plasmodium falciparum Dd2 intraerythrocytic stage; format: functional; settings: read-out: LD50 (the source's name)
Procedure, shortened: (§1)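 Killing of intraerythrocytic stages measured by a rapid cytocidal assay, per an earlier report. LD50 values are the mean of three replicate determinations ± S.E.M.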

[3] = tested on: Plasmodium falciparum; test: Cytocidal antimalarial activity against drug-sensitive Plasmodium falciparum HB3 intraerythrocytic stage; format: functional; settings: read-out: LD50 (the source's name); procedure, shortened: as §1
[4] = tested on: A2780; test: Cytotoxicity against human A2780 cells; format: functional, cell-based
[5] = tested on: Plasmodium falciparum; test: Antimalarial activity against chloroquine/mefloquine-resistant Plasmodium falciparum Dd2 intraerythrocytic stage after 72 hrs by SYBR green I dye based assay; format: functional, organism-based; settings: for IC50: Plasmodium falciparum, Dd2, 72 h
[6] = tested on: Plasmodium falciparum; test: Antimalarial activity against chloroquine-sensitive Plasmodium falciparum NF54 early gametocyte stage assessed as reduction in occurrence of asexual intraerythrocytic stages after 13 days at 0.76 uM by microscopy; format: functional, organism-based
Procedure, shortened: (§2)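 NF54 cultures at 0.75% parasitemia and 1% hematocrit were grown 13 days with or without drug in 24-well plates, humidified, at 37 °C under low oxygen. Plain or drug-supplemented medium was replaced on days 4, 6, 8 and 9-12. On day 13, asexual and sexual parasitaemia were counted on Giemsa-stained smears. Controls were untreated and 0.5% DMSO vehicle. Two independent experiments.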

[7] = tested on: Plasmodium falciparum; test: Antimalarial activity against chloroquine-sensitive Plasmodium falciparum NF54 early gametocyte stage assessed as reduction in occurrence of gametocyte stages after 13 days at 0.76 uM by microscopy; format: functional; set-up: scale not given: the % may be the effect or the level left; procedure, shortened: as §2
[8] = tested on: Plasmodium falciparum; test: Antimalarial activity against chloroquine-sensitive Plasmodium falciparum NF54 early gametocyte stage assessed as reduction in occurrence of gametocyte stages after 13 days at 0.14 uM by microscopy; format: functional, organism-based; procedure, shortened: as §2
[9] = tested on: Plasmodium falciparum; test: Antimalarial activity against chloroquine-sensitive Plasmodium falciparum NF54 early gametocyte stage assessed as reduction in occurrence of asexual intraerythrocytic stages after 13 days at 0.14 uM by microscopy; format: functional, organism-based; procedure, shortened: as §2
[10] = tested on: Plasmodium falciparum; test: Antimalarial activity against chloroquine-sensitive Plasmodium falciparum NF54 asexual stage after 72 hrs by alamar blue assay; format: functional, organism-based; settings: NF54, 72 h

Structure (SMILES) | IC50 [1] [nM] | LC50 [2] [nM] | LC50 [3] [nM] | IC50 [4] [nM] | IC100 [5] [µM] | IC50 [5] [nM] | Activity [6] | Activity [7] [%] | Activity [8] | Activity [9] | IC50 [10] [nM]
C[C@H]1[C@H](OC(=O)CCC(=O)O)O[C@@H]2O[C@@]3(C)CC[C@H]4[C@H](C)CC[C@@H]1[C@@]24OO3 [ARTESUNATE] | 2300 | – | – | – | – | – | – | – | – | – | –
COc1c(C)c(O)c(C(C)=O)c(O)c1Cc1c(O)c(C(C)=O)c(O)c(CC=C(C)C)c1OC [MALLOTOJAPONIN B] | – | 6700 | 14600 | 1100 | 44 | 750 | Active | 80 | – | – | –
COc1c(CC=C(C)C)c(O)c(C(C)=O)c(O)c1Cc1c(O)c(C(C)=O)c(O)c(CC=C(C)C)c1OC [MALLOTOJAPONIN C] | 3600 | 800 | 810 | 1300 | 39 | 140 | – | – | Active | Active | 70
